Experiment [1] relates to HaCaT. Put plainly: Activation of mitochondrial cytochrome C oxidase in human HaCaT lysate at 0.81 uM using equine cardiac cytochrome C substrate by spectrophotometry. The procedure, abridged: (§1)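 Lysis in HEPES buffer (20 mM HEPES, 0.1% Triton, 1 mM EDTA). Lysates were Bradford-adjusted to 2 mg/mL. v0 was taken without substrate, then 50 μM reduced cytochrome c was added. Loss was read at 550 nm over 90 s. Slopes gave U/μg. Activity was expressed as % of the DMSO 0.1% control; n=3, mean ± SD, paired t test.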

In experiment [2] the test system is HaCaT. Briefly: Activation of mitochondrial cytochrome C oxidase in human HaCaT lysate using equine cardiac cytochrome C substrate by spectrophotometry relative to resveratrol.
The test system of experiment [3] is HaCaT. Put plainly: Activation of mitochondrial cytochrome C oxidase in human HaCaT lysate at 0.87 to 7 uM using equine cardiac cytochrome C substrate by spectrophotometry. The procedure, abridged:
as §1

Experiment [4] relates to HaCaT. Put plainly: Induction of mitochondrial biogenesis in human HaCaT cells assessed as ratio of mitochondrial COX2 to UCP2 gene quantity at 1.75 to 7 uM by qPCR. Type of experiment: functional, cell-based. The procedure, abridged:
(§2)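 HaCaT cells were treated as for the oxidase assay, but for 48 h. Lysis in Tris 10 mM/EDTA 1 mM/NaOAc 0.3 M/SDS 1%, then phenol DNA extraction. SYBR Green qPCR ran 45 cycles at 60 °C with calibration curves from serial DNA dilutions. Mitochondrial 16S or cox2 DNA was quantified relative to nuclear ucp-2 DNA and normalized to untreated cells; biogenesis was taken as a ratio >1. n=3, mean ± SD, paired t test.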
(In qPCR the cycle at which signal appears reflects the starting amount.)

Experiment [5] concerns HaCaT. Put plainly: Induction of mitochondrial biogenesis in human HaCaT cells assessed as mitochondrial 16S rRNA level by qPCR. It counts as functional, cell-based. The method, boiled down: as §2
Experiment [6] concerns HaCaT. Briefly: Activation of mitochondrial cytochrome C oxidase in human HaCaT lysate at 50 uM using equine cardiac cytochrome C substrate by spectrophotometry. The method, boiled down:
as §1

The structures appear in SMILES notation. Activity calls are given as the source filed them. No cut-off for these calls is given here.

As for `O=C(C[C@](O)(Cc1ccc(O)cc1)C(=O)OCc1ccc(O[C@@H]2O[C@H](CO)[C@@H](O)[C@H](O)[C@H]2O)cc1)OCc1ccc(O[C@@H]2O[C@H](CO)[C@@H](O)[C@H](O)[C@H]2O)cc1`, in experiment [1], the outcome was Active. For the same molecule, the fold change (FC) in experiment [2] amounted to 60. This molecule also registered an Activity in experiment [3] of 158%. Further, the result in experiment [4] and in experiment [5] was inactive.

For the molecule `O=C(O)C[C@](O)(Cc1ccc(O)cc1)C(=O)O`, the outcome in experiment [1] was Active. The fold change (FC) in experiment [2] came out at 60. Also, the result in experiment [4] and in experiment [5] was inactive.

As for `O=C(/C=C/c1ccccc1)O[C@@H]1[C@@H](O)[C@H](O[C@@](CC(=O)OCc2ccc(O[C@@H]3O[C@H](CO)[C@@H](O)[C@H](O)[C@H]3O)cc2)(Cc2ccc(O)cc2)C(=O)OCc2ccc(O[C@@H]3O[C@H](CO)[C@@H](O)[C@H](O)[C@H]3O)cc2)O[C@H](CO)[C@H]1O`, the result in experiment [3] was inactive.

As to `O=C(C[C@](O)(Cc1ccc(O)cc1)C(=O)O)OCc1ccc(O[C@@H]2O[C@H](CO)[C@@H](O)[C@H](O)[C@H]2O)cc1`, the outcome in experiment [3], in experiment [4] and in experiment [5] was inactive.

On to `Oc1ccc(/C=C/c2cc(O)cc(O)c2)cc1`, for which, in experiment [6], the Activity turned out to be 138%.

Source of the values: ChEMBL document CHEMBL1799945, “Glucosyloxybenzyl eucomate derivatives from Vanda teres stimulate HaCaT cytochrome c oxidase” (J Nat Prod, 2011).
